From ChEMBL document CHEMBL1154577, “Cytotoxic biflavonoids from Selaginella delicatula” (J Nat Prod, 2000) come the findings set out here.

Series [1] deals with Raji. The experiment in a line: Cytotoxicity against human Raji cells at 100 uM after 3 days. The format is functional. The note with it: 72 h. In short, it runs like this:
(§1)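 K562 (erythroleukemia) and Raji (EBV-transformed B) cells grown in RPMI-1640 with 10% FCS, 100 U/mL penicillin and 100 µg/mL streptomycin at 37 °C under humidified 5% CO2. They were cultured with or without various concentrations for 3 days, then pulsed with tritiated thymidine for 16 h before harvest. Radioactivity was counted by scintillation and inhibition calculated; mean of three independent experiments.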

In series [2] the test system is Raji. Put plainly: Cytotoxicity against human Raji cells at 50 uM after 3 days. The class given is functional. Conditions: 72 h. In short, it runs like this:
as §1

In series [3] the test system is Raji. Put plainly: Cytotoxicity against human Raji cells at 25 uM after 3 days. Conditions: 72 h. The format is functional. In short, it runs like this: as §1
In series [4] the test system is Raji. The experiment in a line: Cytotoxicity against human Raji cells at 12.5 uM after 3 days. The format is functional. Conditions: 72 h. In short, it runs like this:
as §1

For series [5], the system named is Calu-1. Put plainly: Cytotoxicity against human Calu1 cells at 100 uM after 3 days. The note with it: Calu-1, 72 h. The format is functional. In short, it runs like this: (§2)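 Vero, Wish, Calu-1 and HeLa cells were kept in MEM with 10% FCS, 100 µg/mL streptomycin and 100 U/mL penicillin at 37 °C under humidified 5% CO2. Cells were exposed to various concentrations, or none, for 3 days, with a tritiated thymidine pulse for the final 16 h before harvest. Incorporation was read by scintillation counting and inhibition calculated; three independent experiments averaged.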

Series [6] relates to Calu-1. Put plainly: Cytotoxicity against human Calu1 cells at 50 uM after 3 days. The note with it: Calu-1, 72 h. The format is functional. In short, it runs like this:
as §2

For series [7], the system named is Calu-1. The experiment in a line: Cytotoxicity against human Calu1 cells at 25 uM after 3 days. The class given is functional. Conditions: Calu-1, 72 h. In short, it runs like this: as §2
In series [8] the test system is Calu-1. Put plainly: Cytotoxicity against human Calu1 cells at 12.5 uM after 3 days. Conditions: Calu-1, 72 h. The class given is functional. In short, it runs like this:
as §2

Series [9] has as its system K562. Put plainly: Cytotoxicity against human K562 cells at 100 uM after 3 days. The class given is functional. Conditions: K562, 72 h. In short, it runs like this:
as §1

Series [10] in a line: Cytotoxicity against african green monkey Vero cells at 100 uM after 3 days. The class given is cell-based. The note with it: chlorocebus sabaeus, read-out: INH. In short, it runs like this:
as §2

The test system of series [11] is HeLa. The experiment in a line: Cytotoxicity against human HeLa cells at 100 uM after 3 days. The note with it: 72 h. The class given is functional. In short, it runs like this:
as §2

The test system of series [12] is WISH. Put plainly: Cytotoxicity against human Wish cells at 100 uM after 3 days. The format is cell-based. The note with it: 72 h. In short, it runs like this: as §2
For series [13], the system named is Raji. The experiment in a line: Cytotoxicity against human Raji cells after 3 days. The note with it: 72 h. The class given is functional, cell-based. In short, it runs like this: as §1
For series [14], the system named is Calu-1. Put plainly: Cytotoxicity against human Calu1 cells after 3 days. The class given is functional, cell-based. Conditions: Calu-1, 72 h. In short, it runs like this:
as §2

Series [15] has as its system K562. The experiment in a line: Cytotoxicity against human K562 cells after 3 days. Conditions: K562, 72 h. The format is functional, cell-based. In short, it runs like this: as §1
Series [16] has as its system Vero. Put plainly: Cytotoxicity against african green monkey Vero cells after 3 days. The format is cell-based. The note with it: Chlorocebus sabaeus, 72 h. In short, it runs like this: as §2
Series [17] concerns WISH. The experiment in a line: Cytotoxicity against human Wish cells after 3 days. The format is cell-based. Conditions: 72 h. In short, it runs like this: as §2
In series [18] the test system is HeLa. Put plainly: Cytotoxicity against human HeLa cells after 3 days. The note with it: 72 h. The class given is functional, cell-based. In short, it runs like this: as §2

The structures appear in SMILES notation.

A word on the inhibition: it is the change of the read-out against control, counted positive when it falls. As to `COc1cc(O)c2c(=O)cc(-c3ccc(OC)c(-c4c(O)cc5c(c4O)C(=O)C[C@H](c4ccc(O)cc4)O5)c3)oc2c1`, the inhibition at 100 µM worked out at 96.3% in series [1], 100% in [5], 18% in series [9] and 35% in series [11]. Besides, the inhibition at 50 µM in [2] amounted to 24.7%; in [6] it was 55.4%. Also, the values for the inhibition at 25 µM in series [3] and in [7] were 22.3% and 29.9%, respectively. The inhibition at 12.5 µM in series [4] amounted to 17.9%; in series [8] it was 15.8%. Besides, in series [10], the cytotoxicity at 72 h, 100 µM was determined as 26.8%. Also, the “inhibition (INH)” value in [12] was -65%.
As for `COc1ccc(-c2cc(=O)c3c(O)cc(O)cc3o2)cc1-c1c(O)cc2oc(-c3ccc(O)cc3)cc(=O)c2c1O`, the inhibition at 100 µM in series [1] came to 98.4%; in series [5], 100%; in series [9], 10.8%; in series [11], 5.5%. For the same compound, the results for the inhibition at 50 µM in [2] and in [6] were 68.5% and 77.9%, respectively. The figures for the inhibition at 25 µM in [3] and in series [7] were 60.7% and 44.6%, respectively. For the same compound, the figures for the inhibition at 12.5 µM in [4] and in series [8] were 34.2% and 42.6%, respectively. In addition, in [10], the cytotoxicity at 72 h, 100 µM was -6.6%. Moreover, the “inhibition (INH)” value in [12] is -90%.
As usually defined, the IC50 is the concentration that inhibits the measured activity by half. Turning to `COc1cc(O)c2c(=O)cc(-c3ccc(OC)c(-c4c(O)cc5oc(-c6ccc(O)cc6)cc(=O)c5c4O)c3)oc2c1`, the IC50 in series [13], in [14], in series [15], in [16], in series [17] and in series [18] was more than 100 µM in each case.
`COc1cc(O)c2c(=O)cc(-c3ccc(OC)c(-c4c(OC)cc5c(c4O)C(=O)C[C@H](c4ccc(O)cc4)O5)c3)oc2c1`: the IC50 in series [13], in series [14], in series [15], in series [16], in series [17] and in [18] was more than 100 µM each time.
On to `O=c1cc(-c2ccc(O)c(-c3c(O)cc(O)c4c(=O)cc(-c5ccc(O)cc5)oc34)c2)oc2cc(O)cc(O)c12` [AMENTOFLAVONE], for which the IC50 in [13], in series [14], in series [15], in series [16], in series [17] and in series [18] was more than 100 µM throughout.
On to `O=c1cc(-c2ccc(O)c(-c3c(O)cc4oc(-c5ccc(O)cc5)cc(=O)c4c3O)c2)oc2cc(O)cc(O)c12` [ROBUSTAFLAVONE], for which the IC50 in series [13], in series [14], in series [15], in series [16], in [17] and in series [18] was more than 100 µM each time.
